Here are results for twelve compounds from publication PMC10500653 (ACS Omega, 2023).

Where two headings read alike, the source gives them in different places.

Series [1] has as its system A549 lung carcinoma cell line. Kind of series: Cytotoxicity assay. The series is classed as cell-based, human. To be noted: for IC50: Homo sapiens, A549, 48 h. An outline of the steps:
(§1)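 Cells were pre-plated in medium, then an equal volume of medium holding serial dilutions of the test compound was added to reach the final concentrations. Controls were DMSO (negative) and etoposide and/or doxorubicin (positive). Plates were incubated a further 48 h and surviving cells were counted by MTT. IC50 is the concentration giving 50% growth inhibition relative to the DMSO control.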

The test system of series [2] is MDA-MB-231 hormone-independent breast cancer. The experiment in a line: Cytotoxicity assay. The series is classed as cell-based. Conditions: Homo sapiens, MDA-MB-231, 48 h, read-out: Cytotoxic activity IC50, MDA-MB-231. The essentials:
as §1

Series [3] is described as follows: Cytotoxicity assay. The series is classed as cell-based. To be noted: human, MRC-5 normal embryonic lung cells. The essentials:
as §1

Series [4] relates to HuCCA-1 cholangiocarcinoma cell line. The experiment in a line: Cytotoxicity assay. The series is classed as cell-based. To be noted: Homo sapiens, HuCC-A1, 48 h, read-out: Cytotoxic activity IC50, HuCCA-1. The essentials: as §1
In series [5] the test system is HepG2 hepatocellular carcinoma cell line. Kind of series: Cytotoxicity assay. The series is classed as cell-based, human. To be noted: for IC50: Homo sapiens, HepG2, 48 h; for Cytotoxic activity IC50, HepG2: 48 h, MTT. The essentials:
as §1

Series [6] concerns T47D hormone-dependent breast cancer. Kind of series: Cytotoxicity assay. It is filed as cell-based. To be noted: Homo sapiens, 48 h, read-out: Cytotoxic activity IC50, T47D. An outline of the steps: as §1
Series [7] has as its system MOLT-3 lymphoblastic leukemia cell line. The experiment in a line: Cytotoxicity assay. It is filed as cell-based. Conditions: Homo sapiens, MOLT-3, 48 h, read-out: Cytotoxic activity IC50, MOLT-3. The essentials:
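MOLT-3 cells received an equal volume of additional medium with serial dilutions of the test compound to reach the final concentrations. DMSO served as the negative control and etoposide and/or doxorubicin as the positive control. After a further 48 h incubation, surviving cells were counted by XTT. IC50 is the concentration inhibiting growth by 50% versus the DMSO control.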

The target of series [8] is FGFR1 tyrosine kinase (Homo sapiens, UniProt P11362). The experiment in a line: ADP-Glo kinase assay, FGFR1. It is filed as biochemical. Conditions: for inhibition at 1 µM: read-out: % inhibition of FGFR1.
Sequence of FGFR1 tyrosine kinase (P11362 22-822): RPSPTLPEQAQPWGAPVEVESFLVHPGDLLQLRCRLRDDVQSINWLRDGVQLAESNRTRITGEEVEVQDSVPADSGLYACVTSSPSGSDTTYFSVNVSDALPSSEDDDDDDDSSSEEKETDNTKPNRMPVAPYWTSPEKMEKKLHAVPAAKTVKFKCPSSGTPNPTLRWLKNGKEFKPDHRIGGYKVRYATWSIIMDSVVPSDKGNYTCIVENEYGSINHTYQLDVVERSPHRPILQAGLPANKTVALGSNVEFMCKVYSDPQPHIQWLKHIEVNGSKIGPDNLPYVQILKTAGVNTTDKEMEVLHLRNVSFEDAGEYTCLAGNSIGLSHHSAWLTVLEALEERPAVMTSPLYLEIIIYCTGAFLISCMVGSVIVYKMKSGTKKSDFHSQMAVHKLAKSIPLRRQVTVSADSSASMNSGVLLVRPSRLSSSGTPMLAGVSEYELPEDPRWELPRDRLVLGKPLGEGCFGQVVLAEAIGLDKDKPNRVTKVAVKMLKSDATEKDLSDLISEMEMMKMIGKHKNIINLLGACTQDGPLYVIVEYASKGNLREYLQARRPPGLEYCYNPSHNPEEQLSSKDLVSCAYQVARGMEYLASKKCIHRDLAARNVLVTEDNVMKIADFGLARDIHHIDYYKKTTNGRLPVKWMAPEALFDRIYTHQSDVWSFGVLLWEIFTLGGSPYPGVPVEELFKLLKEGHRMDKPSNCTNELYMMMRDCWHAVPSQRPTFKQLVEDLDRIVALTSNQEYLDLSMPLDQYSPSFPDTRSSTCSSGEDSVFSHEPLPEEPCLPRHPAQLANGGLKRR
[9] abbreviates: read-out: Cytotoxic activity IC50, A549.
Where [10] appears, read: read-out: Cytotoxic activity IC50, HepG2.
Setting [11] is: read-out: Cytotoxic activity, HepG2 (class NC).

On to `COc1cccc2c1C(=O)c1c(O)c3c(c(O)c1C2=O)C[C@@](O)(C(=O)CO)C[C@@H]3O[C@H]1C[C@H](N)[C@H](O)[C@H](C)O1` [doxorubicin, reference compound], for which the IC50 in series [1] (setting [9]) was 370 ± 20 nM; in series [2], 1840 ± 130 nM; in series [4], 420 ± 20 nM; in series [5] (setting [10]) it was 570 ± 50 nM; in series [6] it was 840 ± 10 nM. Besides, in series [3], the IC50 at 48 h amounted to 2790 ± 110 nM.
As for `COc1cccc(/C=C/C(=O)c2ccc(NC3=C(Cl)C(=O)c4ccccc4C3=O)cc2)c1` [Compound 6, (E)-2-Chloro-3-((4-(3-(3-methoxyphenyl)acryloyl)phenyl)amino)naphthalene-1,4-dione], the IC50 in series [1] (setting [9]) turned out to be 13500 ± 1490 nM; in series [2], 1310 ± 30 nM; in series [7], 1780 ± 60 nM; in series [4], 11100 ± 370 nM; in series [5] (setting [10]) it was 6880 ± 2720 nM; in series [6] it was 2100 ± 120 nM. This compound also displayed an IC50 at 48 h in series [3] of 2690 ± 150 nM.
On to `COc1cc(/C=C/C(=O)c2cccc(NC3=C(Cl)C(=O)c4ccccc4C3=O)c2)cc(OC)c1O` [Compound 4, (E)-2-Chloro-3-((3-(3-(4-hydroxy-3,5-dimethoxyphenyl)acryloyl)phenyl)amino)naphthalene-1,4-dione], for which the IC50 turned out to be 25000 ± 4220 nM in series [1] (setting [9]); 1430 ± 110 nM in series [2]; 1100 ± 140 nM in series [7]; 7060 ± 1360 nM in series [4]; 0.96 ± 0.05 nM in series [8]; 12800 ± 420 nM in series [5] (setting [10]). The IC50 in series [6] was 2120 ± 110 nM. The compound further returned an IC50 at 48 h in series [3] of 2900 ± 480 nM. For the same compound, in series [8], the inhibition (as a rule, the relative decrease from the control value, in per cent) at 1 µM is over 70%.
Take `COc1ccc(/C=C/C(=O)c2cccc(NC3=C(Cl)C(=O)c4ccccc4C3=O)c2)c(OC)c1OC` [Compound 2, (E)-2-Chloro-3-((3-(3-(2,3,4-trimethoxyphenyl)acryloyl)phenyl)amino)naphthalene-1,4-dione]: the IC50 is 33500 ± 170 nM in series [1] (setting [9]); 1790 ± 120 nM in series [2]; 1810 ± 50 nM in series [7]; 8870 ± 1030 nM in series [4]; 1.5 ± 0.28 nM in series [8]; 16300 ± 440 nM in series [5] (setting [10]). For the same compound, the IC50 in series [6] was determined as 2320 ± 80 nM. The compound further gave an IC50 at 48 h in series [3] of 2600 ± 40 nM. Besides, the inhibition at 1 µM in series [8] was over 70%.
With `O=C(/C=C/c1ccc(O)cc1)c1cccc(NC2=C(Cl)C(=O)c3ccccc3C2=O)c1` [Compound 5, (E)-2-Chloro-3-((3-(3-(4-hydroxyphenyl)acryloyl)phenyl)amino)naphthalene-1,4-dione], the IC50 in series [1] (setting [9]) worked out at 31900 ± 3710 nM; in series [2], 3330 ± 80 nM; in series [7], 2190 ± 260 nM; in series [4], 5650 ± 80 nM; in series [8], 0.33 ± 0.01 nM; in series [5] (setting [10]) it was 13070 ± 120 nM. Also, in series [6], the IC50 was found to be 5750 nM. In series [3], the IC50 at 48 h is 11000 ± 990 nM. The inhibition at 1 µM in series [8] was over 70%.
For `COc1cccc(/C=C/C(=O)c2cccc(NC3=C(Cl)C(=O)c4ccccc4C3=O)c2)c1OC` [Compound 1, (E)-2-Chloro-3-((3-(3-(2,3-dimethoxyphenyl)acryloyl)phenyl)amino)naphthalene-1,4-dione], the IC50 in series [1] (setting [9]) came out at 6120 ± 1560 nM; in series [2], 1080 ± 120 nM; in series [7], 1240 ± 30 nM; in series [4] it was 1160 ± 400 nM; in series [8], 0.91 ± 0.08 nM; in series [5] (setting [10]), 5130 ± 150 nM. Moreover, in series [6], the IC50 came out at 1810 ± 40 nM. This compound had an IC50 at 48 h in series [3] of 4960 ± 140 nM. In series [8], the inhibition at 1 µM is over 70%.
In the case of `COc1ccc(/C=C/C(=O)c2ccc(NC3=C(Cl)C(=O)c4ccccc4C3=O)cc2)cc1O` [Compound 9, (E)-2-Chloro-3-((4-(3-(3-hydroxy-4-methoxyphenyl)acryloyl)phenyl)amino)naphthalene-1,4-dione], the “Cytotoxic activity IC50, A549” value in series [1] (A549, 48 h, MTT) is “inactive”. Also, the IC50 in series [1] (read-out: Cytotoxic activity, A549 (class NC)) was over 50 µg/mL; in series [2], 6810 ± 520 nM; in series [7] it was 830 ± 10 nM; in series [4], 6850 ± 1200 nM; in series [8], 0.5 ± 0.04 nM; in series [5] (setting [11]), over 50 µg/mL. The IC50 in series [6] is 24000 ± 1610 nM. This compound also had an IC50 at 48 h in series [3] of 14940 ± 90 nM. For the same compound, in series [5], the “Cytotoxic activity IC50, HepG2” value is “inactive”.
Regarding `O=C(/C=C/c1ccc(O)cc1)c1ccc(NC2=C(Cl)C(=O)c3ccccc3C2=O)cc1` [Compound 10, (E)-2-Chloro-3-((4-(3-(4-hydroxyphenyl)acryloyl)phenyl)amino)naphthalene-1,4-dione], the IC50 in series [1] (setting [9]) came to 44200 ± 4060 nM; in series [2], 1370 ± 70 nM; in series [7], 2350 ± 390 nM; in series [4] it was 7700 ± 2850 nM; in series [8], 3.13 ± 0.67 nM; in series [5] (setting [10]) it was 57500 ± 1280 nM. Also, the IC50 in series [6] was determined as 3210 ± 60 nM. The compound further returned an IC50 at 48 h in series [3] of 8310 ± 3300 nM. For the same compound, in series [8], the inhibition at 1 µM was over 70%.
In the case of `COc1cc(/C=C/C(=O)c2cccc(NC3=C(Cl)C(=O)c4ccccc4C3=O)c2)cc(OC)c1OC` [Compound 3, (E)-2-Chloro-3-((3-(3-(3,4,5-trimethoxyphenyl)acryloyl)phenyl)amino)naphthalene-1,4-dione], the IC50 in series [1] (setting [9]) came out at 51600 ± 10300 nM; in series [2], 1050 ± 40 nM; in series [7], 990 ± 120 nM; in series [4], 4720 ± 480 nM; in series [5] (setting [10]), 16900 ± 740 nM; in series [6], 1150 ± 80 nM. In series [3], this compound returned an IC50 at 48 h of 2520 ± 260 nM.
As for `COc1cc(/C=C/C(=O)c2ccc(NC3=C(Cl)C(=O)c4ccccc4C3=O)cc2)cc(OC)c1OC` [Compound 8, (E)-2-Chloro-3-((4-(3-(3,4,5-trimethoxyphenyl)acryloyl)phenyl)amino)naphthalene-1,4-dione], the IC50 in series [1] (setting [9]) was 25800 ± 3550 nM; in series [2], 1090 ± 20 nM; in series [7] it was 810 ± 20 nM; in series [4], 4720 ± 330 nM; in series [8], 1.69 ± 0.71 nM; in series [5] (setting [10]), 10870 ± 10 nM. For the same compound, the IC50 in series [6] is 1610 ± 70 nM. The IC50 at 48 h in series [3] turned out to be 2920 ± 360 nM.
Turning to `COc1cc([C@@H]2c3cc4c(cc3[C@@H](O[C@@H]3O[C@@H]5CO[C@@H](C)O[C@H]5[C@H](O)[C@H]3O)[C@H]3COC(=O)[C@H]23)OCO4)cc(OC)c1O` [etoposide, reference compound], the IC50 in series [7] is 41 ± 3 nM; in series [5] (setting [10]) it was 33980 ± 10 nM.
With `COc1ccc(/C=C/C(=O)c2ccc(NC3=C(Cl)C(=O)c4ccccc4C3=O)cc2)cc1OC` [Compound 7, (E)-2-Chloro-3-((4-(3-(3,4-dimethoxyphenyl)acryloyl)phenyl)amino)naphthalene-1,4-dione], the IC50 in series [1] (setting [9]) was 62060 ± 140 nM; in series [2], 1160 ± 30 nM; in series [7] it was 1270 ± 120 nM; in series [4], 7320 ± 370 nM; in series [8] it was 0.85 ± 0.08 nM; in series [5] (setting [11]), over 50 µg/mL. In series [6], the IC50 was found to be 1860 ± 60 nM. For the same compound, in series [3], the IC50 at 48 h stood at 2930 ± 160 nM. In series [8], the inhibition at 1 µM was over 70%. In addition, the “Cytotoxic activity IC50, HepG2” value in series [5] was “inactive”.
